Test results: ChEMBL document CHEMBL4270662, “Discovery of Orally Active Inhibitors of Brahma Homolog (BRM)/SMARCA2 ATPase Activity for the Treatment of Brahma Related Gene 1 (BRG1)/SMARCA4-Mutant Cancers” (J Med Chem, 2018)
Converted amounts (≈) assume the structure as drawn. The source made the active and inactive calls. The rule behind the calls is not given here.

Experiments:
[1] = Inhibition of BRM/BRG1 mutant-dependant cell proliferation in human SKMEL5 cells after 6 days by celltiter-glo luminescent cell viability assay; assay type: cell-based; details: SK-MEL-5, 144 h
[2] = Inhibition of BRM/BRG1 mutant in human NCI-H1299 cells assessed as reduction in KRT80 gene expression after 24 hrs by luciferase reporter gene assay; assay type: cell-based; details: NCI-H1299, 24 h
Method in brief: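 NCI-H1299 cells carry NanoLuc knocked into the endogenous KRT80 locus and are grown in RPMI-1640 with 10% FBS. Plated at 500 cells/well and left overnight, then dosed over 10 points in 3-fold dilutions from 10 µM.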

[3] = biological target: T1, SWI/SNF-related matrix-associated actin-dependent regulator of chromatin subfamily A member 2 (Homo sapiens, UniProt P51531); assay: Inhibition of recombinant His10-tagged ZZ-HCV3C-BRM ATPase-SnAC (636 to 1331 residues) (unknown origin) expressed in insect sf9 cells preincubated for 5 mins followed by pCMV-dR8.91 plasmid and ATP addition measured after 60 mins by ADP-Glo assay
[4] = Thermodynamic solubility of the compound at 1 mg/ml pH 6.8 after 16 to 24 hrs by shake-flask method; assay type: physicochemical; details: buffer, read-out: Therm_solubility
[5] = biological target: T2, SWI/SNF-related matrix-associated actin-dependent regulator of chromatin subfamily A member 4 (Homo sapiens, UniProt P51532); assay: Inhibition of recombinant His6-tagged BRG1 ATPase-SnAC (658 to 1361 residues) (unknown origin) expressed in insect sf9 cells preincubated for 5 mins followed by pCMV-dR8.91 plasmid and ATP addition measured after 60 mins by ADP-Glo assay
SBC-5 = assay: Antiproliferative activity against human SBC5 cells assessed as cell growth inhibition after 6 days by celltiter-glo luminescent cell viability assay; assay type: functional, cell-based; details: SBC-5, 144 h
[6] = biological target: T1, SWI/SNF-related matrix-associated actin-dependent regulator of chromatin subfamily A member 2; assay: Inhibition of recombinant His10-tagged ZZ-HCV3C-BRM ATPase-SnAC (636 to 1331 residues) (unknown origin) expressed in insect sf9 cells preincubated for 5 mins followed by pCMV-dR8.91 and 10 times ATP addition measured after 60 mins by ADP-Glo assay
Method in brief: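 BRM residues 636-1331 (tag removed by HCV3C cleavage), 5 nM final, preincubated with compound for 5 min at room temperature. Reaction started with ATP at 10x Km plus 2 nM pCMV-dR8.91 plasmid, run 60 min. ADP-Glo luminescence read; IC50 by nonlinear regression of duplicate averages.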

[7] = biological target: T1, SWI/SNF-related matrix-associated actin-dependent regulator of chromatin subfamily A member 2; assay: Binding affinity to N-terminal avi-tagged BRM ATPase-SnAC domain (unknown origin) in presence of ADP by SPR assay
Method in brief: (§1)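 SPR at 10 °C: about 2000 RU of N-terminal Avi-tagged BRM ATPase-SnAC captured on a streptavidin chip, with a blank reference cell. Compound dose series injected 60 s at 100 µL/min with 120 s dissociation; data solvent-corrected, double-referenced and fit 1:1 for KD.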

[8] = biological target: T1, SWI/SNF-related matrix-associated actin-dependent regulator of chromatin subfamily A member 2; assay: Inhibition of full length BRM ATPase (1 to 1572 residues) (unknown origin) expressed in insect sf9 cells preincubated for 5 mins followed by pCMV-dR8.91 plasmid and ATP addition measured after 60 mins by ADP-Glo assay
Method in brief: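 Full-length BRM (1-1572), purified from Sf9 cells by Ni or anti-FLAG affinity, then anion exchange and size exclusion. Reaction run 60 min at room temperature; ADP-Glo luminescence read-out; IC50 from duplicate means.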

[9] = Thermodynamic solubility of the compound at 1 mg/ml pH 1 after 16 to 24 hrs by shake-flask method; assay type: physicochemical; details: buffer, read-out: Therm_solubility
[10] = biological target: T1, SWI/SNF-related matrix-associated actin-dependent regulator of chromatin subfamily A member 2; assay: Binding affinity to N-terminal avi-tagged BRM ATPase-SnAC domain (unknown origin) in absence of ADP by SPR assay; method in brief: as §1
[11] = biological target: T2, SWI/SNF-related matrix-associated actin-dependent regulator of chromatin subfamily A member 4; assay: Binding affinity to BRG1 ATPase-SnAC domain (unknown origin) expressed in insect sf9 cells assessed as change in melting temperature at 100 uM by DSF-assay (reference value: 0 degreeC)
[12] = biological target: T2, SWI/SNF-related matrix-associated actin-dependent regulator of chromatin subfamily A member 4; assay: Binding affinity to His6-tagged BRG1 ATPase-SnAC (658 to 1361 residues) (unknown origin) expressed in insect sf9 cells by ITC method
[13] = biological target: T2, SWI/SNF-related matrix-associated actin-dependent regulator of chromatin subfamily A member 4; assay: Binding affinity to BRG1 ATPase-SnAC domain (unknown origin) expressed in insect sf9 cells assessed as change in melting temperature at 100 uM in presence of ADP by DSF-assay (reference value: 0 degreeC)
[14] = biological target: T2, SWI/SNF-related matrix-associated actin-dependent regulator of chromatin subfamily A member 4; assay: Binding affinity to BRG1 ATPase-SnAC domain (unknown origin) expressed in insect sf9 cells assessed as change in melting temperature at 500 uM by DSF-assay (reference value: 0 degreeC)
[15] = Inhibition of BRM/BRG1 mutant in human RERF-LC-A1 cells assessed as reduction in KRT80 gene expression after 24 hrs by luciferase reporter gene assay; assay type: cell-based
Mus musculus [16] = assay: In vivo inhibition of BRM/BRG1 mutant in human RERF-LC-A1 cells xenografted in athymic nude mouse assessed as reduction in KRT80 gene expression at 20 mg/kg, po after 7 hrs by real-time PCR method; assay type: functional
Method in brief: (§2)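 RERF-LC-AI tumor-bearing nude mice received oral compound daily, suspended in 0.5% methyl cellulose and 0.5% Tween 80 in water, at 7.5 or 20 mg/kg. Tumor KRT80 mRNA was measured at several post-dose time points, including 7 h and 16 h onward.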

RERF-LC-AI [17] = assay: Anti-tumor activity in human RERF-LC-A1 cells xenografted in athymic nude mouse assessed as tumor growth inhibition at 20 mg/kg, po administered for 3 weeks measured twice per week during compound dosing relative to control; assay type: functional; details: 504 h, read-out: TGI
Method in brief: (§3)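 Nude mice bearing RERF-LC-AI xenografts were dosed orally with a suspension in 0.5% methyl cellulose and 0.5% Tween 80 in water. Dosing was daily for 3 weeks at 7.5 or 20 mg/kg. Tumor growth and tolerability were followed during dosing.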

Mus musculus [18] = assay: Time required for unbound plasma concentration to reach above in vitro unbound EC50 for reduction in BRM/BRG1 mutant-induced KRT80 gene expression in human RERF-LC-A1 cells in athymic nude mouse at 20 mg/kg, po administered daily for 3 weeks; assay type: ADME, organism-based; details: in vivo, 504 h
Method in brief: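 Nude mice bearing RERF-LC-AI tumors were dosed orally once daily for 3 weeks at 20 mg/kg. The dose was a suspension in 0.5% methyl cellulose and 0.5% Tween 80 in water. Unbound plasma concentrations over time were compared with the cellular KRT80 EC50.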

RERF-LC-AI [19] = assay: Anti-tumor activity in human RERF-LC-A1 cells xenografted in athymic nude mouse assessed as tumor growth at 30 mg/kg, po administered daily for 4 consecutive days followed by incubation for next 3 days in absence of compounds relative to control; assay type: functional
Mus musculus [20] = assay: Toxicity in athymic nude mouse xenografted with human RERF-LC-A1 cells up to 20 mg/kg, po administered for 3 weeks; assay type: organism-based; details: in vivo, 504 h; method in brief: as §3
Mus musculus [21] = assay: In vivo inhibition of […] in human RERF-LC-A1 cells xenografted in athymic nude mouse assessed as reduction in KRT80 mRNA expression at 20 mg/kg, po measured at 16 hrs post last dose of 3 weeks of daily dosing by RT-PCR analysis; assay type: functional, organism-based; method in brief: as §2
Mus musculus [22] = assay: In vivo inhibition of BRM/BRG1 mutant in human RERF-LC-A1 cells xenografted in po dosed athymic nude mouse assessed as reduction in KRT80 gene expression after 7 to 24 hrs by real-time PCR method; assay type: functional, organism-based; method in brief: as §2
Mus musculus [23] = assay: In vivo inhibition of BRM/BRG1 mutant in human RERF-LC-A1 cells xenografted in athymic nude mouse assessed as reduction in KRT80 gene expression at 20 mg/kg, po after 16 to 24 hrs by real-time PCR method; assay type: functional, organism-based; method in brief: as §2
RERF-LC-AI [24] = assay: Anti-tumor activity in human RERF-LC-A1 cells xenografted in athymic nude mouse assessed as tumor growth inhibition at 7.5 mg/kg, po administered for 3 weeks measured twice per week during compound dosing relative to control; assay type: functional; details: 504 h, read-out: TGI; method in brief: as §3
[25] = biological target: SWI/SNF-related matrix-associated actin-dependent regulator of chromatin subfamily A member 2 (Homo sapiens, UniProt P51531, E852Q); assay: Binding affinity to N-terminal MBP-fused human BRM RecA domain E852Q mutant expressed in Escherichia coli BL21 Star (DE3) by ITC method
[26] = biological target: T1, SWI/SNF-related matrix-associated actin-dependent regulator of chromatin subfamily A member 2; assay: Binding affinity to N-terminal MBP-fused human BRM RecA domain (705 to 960 residues) expressed in Escherichia coli BL21 Star (DE3) by ITC method

T1 sequence (P51531 whole entry, the tested form may be a part): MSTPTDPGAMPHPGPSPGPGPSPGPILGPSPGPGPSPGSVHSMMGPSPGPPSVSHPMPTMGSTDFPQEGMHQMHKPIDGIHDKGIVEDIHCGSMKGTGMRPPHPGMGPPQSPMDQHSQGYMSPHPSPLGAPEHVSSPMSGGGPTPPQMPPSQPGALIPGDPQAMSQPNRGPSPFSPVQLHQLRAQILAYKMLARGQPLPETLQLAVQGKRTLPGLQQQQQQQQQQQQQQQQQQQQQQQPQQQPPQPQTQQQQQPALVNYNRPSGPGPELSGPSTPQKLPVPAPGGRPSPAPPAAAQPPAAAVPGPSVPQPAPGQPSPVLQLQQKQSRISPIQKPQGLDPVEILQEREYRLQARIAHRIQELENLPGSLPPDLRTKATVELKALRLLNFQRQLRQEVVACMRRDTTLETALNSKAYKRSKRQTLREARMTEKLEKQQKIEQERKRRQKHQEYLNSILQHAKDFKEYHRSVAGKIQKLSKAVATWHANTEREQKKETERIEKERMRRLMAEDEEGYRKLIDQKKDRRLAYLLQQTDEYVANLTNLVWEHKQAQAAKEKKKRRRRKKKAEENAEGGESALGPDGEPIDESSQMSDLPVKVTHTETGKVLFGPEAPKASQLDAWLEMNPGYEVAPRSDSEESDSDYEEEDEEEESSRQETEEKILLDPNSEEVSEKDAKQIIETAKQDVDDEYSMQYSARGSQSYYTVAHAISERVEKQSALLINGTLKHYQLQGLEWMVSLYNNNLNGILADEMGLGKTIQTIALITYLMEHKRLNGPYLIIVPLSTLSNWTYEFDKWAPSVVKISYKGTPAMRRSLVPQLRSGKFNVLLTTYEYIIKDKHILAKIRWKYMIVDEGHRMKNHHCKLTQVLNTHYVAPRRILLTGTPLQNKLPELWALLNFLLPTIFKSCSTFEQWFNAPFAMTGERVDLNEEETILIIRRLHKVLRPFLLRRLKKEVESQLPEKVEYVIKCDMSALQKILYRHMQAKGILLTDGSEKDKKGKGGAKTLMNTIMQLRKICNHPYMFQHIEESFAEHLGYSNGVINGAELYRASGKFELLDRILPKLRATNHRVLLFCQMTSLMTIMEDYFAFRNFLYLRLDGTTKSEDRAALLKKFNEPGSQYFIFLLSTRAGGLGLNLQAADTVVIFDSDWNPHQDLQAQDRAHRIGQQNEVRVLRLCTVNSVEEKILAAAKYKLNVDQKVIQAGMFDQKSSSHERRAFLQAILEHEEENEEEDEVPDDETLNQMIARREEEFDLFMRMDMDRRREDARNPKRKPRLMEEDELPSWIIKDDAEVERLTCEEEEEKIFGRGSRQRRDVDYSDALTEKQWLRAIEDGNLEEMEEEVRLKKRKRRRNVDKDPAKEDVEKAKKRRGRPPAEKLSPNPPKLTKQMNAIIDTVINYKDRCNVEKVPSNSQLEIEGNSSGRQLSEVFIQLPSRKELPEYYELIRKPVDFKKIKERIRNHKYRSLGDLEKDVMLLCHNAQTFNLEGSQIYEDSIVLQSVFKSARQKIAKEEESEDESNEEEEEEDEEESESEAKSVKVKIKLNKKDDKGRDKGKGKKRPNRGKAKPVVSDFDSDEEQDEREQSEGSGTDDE
T2 sequence (P51532 whole entry, the tested form may be a part): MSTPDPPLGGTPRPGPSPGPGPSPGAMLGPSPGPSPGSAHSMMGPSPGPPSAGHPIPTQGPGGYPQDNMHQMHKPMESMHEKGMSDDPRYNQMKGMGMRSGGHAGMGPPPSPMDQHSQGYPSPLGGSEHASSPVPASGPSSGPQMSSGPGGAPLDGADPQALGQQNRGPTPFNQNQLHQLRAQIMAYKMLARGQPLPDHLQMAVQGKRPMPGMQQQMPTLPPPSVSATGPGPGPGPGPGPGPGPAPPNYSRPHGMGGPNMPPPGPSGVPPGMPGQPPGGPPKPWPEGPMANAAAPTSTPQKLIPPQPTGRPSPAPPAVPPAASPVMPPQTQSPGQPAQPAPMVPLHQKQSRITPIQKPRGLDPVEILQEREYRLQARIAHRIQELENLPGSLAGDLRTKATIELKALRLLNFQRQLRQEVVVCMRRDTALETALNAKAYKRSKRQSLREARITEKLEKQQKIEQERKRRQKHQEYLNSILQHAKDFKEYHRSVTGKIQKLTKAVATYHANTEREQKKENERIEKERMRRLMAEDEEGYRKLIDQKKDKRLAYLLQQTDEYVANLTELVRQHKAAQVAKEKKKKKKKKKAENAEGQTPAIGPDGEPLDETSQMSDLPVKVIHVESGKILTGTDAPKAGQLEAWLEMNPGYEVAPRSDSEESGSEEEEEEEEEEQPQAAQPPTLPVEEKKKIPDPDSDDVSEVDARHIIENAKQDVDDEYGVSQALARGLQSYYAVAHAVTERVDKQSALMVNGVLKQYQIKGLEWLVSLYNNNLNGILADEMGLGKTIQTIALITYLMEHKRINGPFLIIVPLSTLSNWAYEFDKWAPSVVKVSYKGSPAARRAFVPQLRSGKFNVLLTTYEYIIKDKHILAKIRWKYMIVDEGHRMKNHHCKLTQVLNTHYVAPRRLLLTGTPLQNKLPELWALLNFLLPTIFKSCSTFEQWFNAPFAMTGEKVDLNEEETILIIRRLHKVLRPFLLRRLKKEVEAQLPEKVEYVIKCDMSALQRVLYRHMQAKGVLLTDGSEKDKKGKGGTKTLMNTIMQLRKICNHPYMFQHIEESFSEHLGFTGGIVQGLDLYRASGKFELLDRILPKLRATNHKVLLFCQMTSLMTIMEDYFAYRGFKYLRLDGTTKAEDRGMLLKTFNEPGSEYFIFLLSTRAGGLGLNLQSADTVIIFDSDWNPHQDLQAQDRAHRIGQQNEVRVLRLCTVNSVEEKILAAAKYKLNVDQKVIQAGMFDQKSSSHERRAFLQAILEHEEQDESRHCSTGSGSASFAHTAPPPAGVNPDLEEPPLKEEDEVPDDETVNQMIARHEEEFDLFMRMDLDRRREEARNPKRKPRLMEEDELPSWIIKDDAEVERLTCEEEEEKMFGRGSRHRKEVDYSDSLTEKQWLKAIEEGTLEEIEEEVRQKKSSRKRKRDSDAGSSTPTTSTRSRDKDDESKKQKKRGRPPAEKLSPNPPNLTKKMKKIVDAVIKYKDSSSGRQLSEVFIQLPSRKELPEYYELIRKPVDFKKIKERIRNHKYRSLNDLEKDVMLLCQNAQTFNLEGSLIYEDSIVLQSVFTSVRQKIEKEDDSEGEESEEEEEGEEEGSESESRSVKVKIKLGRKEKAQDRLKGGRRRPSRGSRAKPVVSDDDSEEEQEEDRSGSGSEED
Sequence of SWI/SNF-related matrix-associated actin-dependent regulator of chromatin subfamily A member 2 (Homo sapiens, UniProt P51531, E852Q) (P51531 whole entry E852Q, the tested form may be a part): as the sequence (P51531 whole entry, the tested form may be a part) above, with E852Q counted along it

## Nc1cnc(Cl)cc1NC(=O)Nc1cc(C(F)F)ns1
[1]
  EC50: 13 nM
[2]
  EC50: 26 nM
[3]
  IC50: < 5 nM
[4]
  solubility thermodynamic: 40 µM (≈ 12.8 µg/mL)
[5]
  IC50: < 5 nM
SBC-5
  EC50: > 10000 nM

## O=C(Nc1ccncc1)Nc1ccnc(Cl)c1
[6]
  inhibition: Active
[7]
  Kd: 450 nM
[8]
  IC50: 8100 nM
[9]
  solubility thermodynamic: 3100 µM (≈ 771 µg/mL)
[3]
  IC50: 1100 nM
[4]
  solubility thermodynamic: 330 µM (≈ 82.1 µg/mL)
[10]
  Activity: Dose-dependent effect
  Kd: 87 nM
[11]
  ΔTm: 3.8 °C
[12]
  Kd: 280 nM
[5]
  IC50: 770 nM
[13]
  ΔTm: 5.8 °C

## Nc1ncnc2c1ncn2[C@@H]1O[C@H](COP(=O)(O)OP(=O)(O)O)[C@@H](O)[C@H]1O
[14]
  ΔTm: 3.1 °C

## Cc1csc(NC(=O)Nc2ccnc(Cl)c2)n1
[3]
  IC50: 970 nM
[5]
  IC50: 570 nM

## Cc1cc(NC(=O)Nc2ccnc(Cl)c2)ccn1
[3]
  IC50: 200 nM
[5]
  IC50: 150 nM

## O=C(Nc1cc(C(F)F)ns1)Nc1cc(Cl)ncc1CO
[1]
  EC50: 13 nM
[2]
  EC50: 42 nM
[3]
  IC50: < 5 nM
[5]
  IC50: < 5 nM
SBC-5
  EC50: > 10000 nM

## O=C(Nc1ccnc(Cl)c1)Nc1cc(C(F)(F)F)ns1
[1]
  EC50: 130 nM
[2]
  EC50: 930 nM
SBC-5
  EC50: > 10000 nM

## Nc1cnc(F)cc1NC(=O)Nc1cc(C(F)F)ns1
[1]
  EC50: 5 nM
[2]
  EC50: 10 nM
[3]
  IC50: < 5 nM
[4]
  solubility thermodynamic: 92 µM (≈ 27.9 µg/mL)
[5]
  IC50: < 5 nM
SBC-5
  EC50: > 10000 nM

## O=C(Nc1ccnc(Cl)c1)Nc1ccnc(C(F)(F)F)c1
[3]
  IC50: 60 nM
[5]
  IC50: 30 nM

## O=C(Nc1cc(C(F)F)ns1)Nc1cc(F)ncc1CO
[1]
  EC50: 4 nM
[15]
  EC50: 10 nM
[2]
  EC50: 10 nM
Mus musculus [16]
  inhibition in vivo at 20 mg/kg: ≤ 90%
[3]
  IC50: < 5 nM
RERF-LC-AI [17]
  inhibition in vivo at 20 mg/kg: 55%
Mus musculus [18]
  Time: 12 h
[4]
  solubility thermodynamic: 34 µM (≈ 10.8 µg/mL)
RERF-LC-AI [19]
  T/C: 30%
Mus musculus [20]
  Activity: Non-Toxic
Mus musculus [21]
  inhibition: Dose-dependent effect
Mus musculus [22]
  inhibition: Dose-dependent effect
[5]
  IC50: < 5 nM
Mus musculus [23]
  inhibition: inactive
SBC-5
  EC50: > 10000 nM
RERF-LC-AI [24]
  inhibition in vivo at 7.5 mg/kg: 21%

## Cc1cc(NC(=O)Nc2ccnc(Cl)c2)sn1
[1]
  EC50: 650 nM
[2]
  EC50: > 10000 nM
SBC-5
  EC50: > 10000 nM

## Cc1c[nH]c(NC(=O)Nc2ccnc(Cl)c2)n1
[3]
  IC50: > 50000 nM

## O=C(Nc1ccnc(Cl)c1)Nc1ccccn1
[3]
  IC50: 3800 nM
[5]
  IC50: 1700 nM

## O=C(Nc1ccnc(Cl)c1)Nc1ccnc(C(F)F)c1
[3]
  IC50: 110 nM

## O=C(Nc1ccnc(Cl)c1)Nc1cc(C(F)F)ns1
[1]
  EC50: 31 nM
[25]
  Kd: > 10000 nM
[2]
  EC50: 360 nM
[26]
  Kd: 13 nM
SBC-5
  EC50: 6300 nM
